Series [1] relates to baseline non-HDL-cholesterol. The experiment in a line: Covariate analysis on baseline non-HDL-cholesterol in the PK/PD model. The class given is in vivo, people living with HIV. The settings on record: coadministration, final PK/PD model covariate. In short, it runs like this:
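Indirect-response model linked to the final population PK model (plasma rosuvastatin by UHPLC-MS/MS; daily doses 5–20 mg). Drug inhibits kin, with kout = kin/baseline. Covariates (ARV regimen, comedications, diabetes, weight, AST, ALT, age) were tested on baseline only, by stepwise forward inclusion and backward deletion. Continuous covariates were median-centred (linear or allometric), categorical ones coded 0/1. Cholesterol was measured enzymatically (cholesterol oxidase).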

Series [2] is described as follows: Population pharmacokinetic model. Format: in vivo, people living with HIV. In short, it runs like this: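 Adults with HIV on rosuvastatin 5–20 mg daily. Plasma came from a rich-sampling study and from sparse samples at cohort visits, 0.2–38.5 h post-dose, and was assayed by UHPLC-MS/MS. Models tested one or two compartments with first-order, zero-order or mixed absorption. Absorption parameters were fixed from the rich data. Between-subject variability was log-normal; residual error additive on the log scale. Covariate thresholds: ΔOFV 3.84 forward, 7.88 backward.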

For series [3] the following is noted: literature values ref 12, 26, 27; cited from earlier work.
The conditions of series [4]: cited from earlier work.
Where [5] appears, read: estimated from full PK profiles (rich sampling), without variability.
[6] abbreviates: coadministered with cobicistat-boosted darunavir ref 20.
[7] abbreviates: coadministered with ritonavir-boosted atazanavir ref 19.
[8] abbreviates: coadministered with ritonavir-boosted darunavir ref 9.
Setting [9] is: coadministered with ritonavir-boosted lopinavir ref 30.

Like-named read-outs stand apart in the source and are kept apart here. A value given as a limit tells only on which side of the number the result lay.

Consider `Cc1cc(C#N)cc(C)c1Oc1nc(Nc2ccc(C#N)cc2)nc(N)c1Br` [etravirine], for which the “decrease in the baseline non-HDL-cholesterol value” in series [1] came out at 14%.

Regarding `CC(C)c1nc(N(C)S(C)(=O)=O)nc(-c2ccc(F)cc2)c1/C=C/[C@@H](O)C[C@@H](O)CC(=O)O` [rosuvastatin], the “Cl decrease with boosted PIs that the study was powered to rule out” value in series [2] (coadministered boosted PIs, univariate analysis) was no more than 22%. The absorption rate constant in series [2] (setting [5]) was 0.306 h⁻¹. Also, the “duration of zero-order absorption” value in series [2] (setting [5]) is 0.461 h. In addition, the “increase in rosuvastatin Vc” value in series [2] (in women, univariate testing, not significant in multivariate analysis) is reported as “three-fold”. Also, in series [3], the volume of distributions was 1255 to 4870 L. Also, the “increase in rosuvastatin AUC0–24” value is on record as 93% in series [4] (setting [6]), 213% in series [4] (setting [7]), 48% in series [4] (setting [8]) and 110% in series [4] (setting [9]). The “increase in rosuvastatin Cmax” value is on record as 277% in series [4] (setting [6]), 600% in series [4] (setting [7]), 143% in series [4] (setting [8]) and 370% in series [4] (setting [9]).
